In PMC11429891 (bioRxiv, 2024):
Bridge positions count the residues as written; N and C are the ends. Peptide text beside a SMILES is read from it.

Key:
MCF10CA1a tumors = assay: In vivo homing, orthotopic MCF10CA1a breast tumors; parameters: species or system athymic nude mice, human triple-negative breast cancer cells; conditions: 30 nmoles i.v., 60 min circulation, n=3
Method in brief: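 Orthotopic breast tumors: athymic nude mice were given 2×10^6 MCF10CA1a cells in PBS into the mammary gland and used 14 days later. FAM-labelled peptide (30 nmol in PBS) was injected i.v. and circulated 60 min, followed by PBS perfusion, overnight 4% PFA fixation, sucrose and OCT embedding. 10 µm sections were immunostained for FAM without permeabilization. n=3.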

WT-GBM tumors = assay: In vivo homing, WT-GBM glioblastoma model; parameters: species or system mice (Fox/Nu); conditions: 30 nmoles i.v., 60 min circulation, n=3
Method in brief: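 Fox/Nu mice received 7×10^5 WT-GBM cells stereotactically into the right striatum and were used 6-7 days later. FAM-labelled peptide (30 nmol in PBS) was given i.v. and circulated 60 min. Mice were perfused intracardially with PBS, and organs were fixed in 4% PFA pH 7.4 overnight, sucrose-cryoprotected and OCT-embedded. 10 µm sections were stained without permeabilization for FAM and CD31 (primary 1/100 overnight 4°C; secondary 1/200). n=3.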

Casein = assay: ELISA binding to casein-coated plates; conditions: plates coated with Casein, FAM-labeled peptide
[1] = system: intracranial U87MG glioblastoma; assay: In vivo homing, intracranial U87MG glioblastoma; parameters: species or system mice (female athymic nude), human U87MG xenograft; conditions: 30 nmoles i.v., 60 min circulation
Method in brief: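 Tumors were induced in female athymic nude mice by intracranial injection of 3×10^5 U87MG cells into the right striatum (2 mm lateral, 2 mm posterior to bregma, 2.5 mm deep) and grown 9 days. Mice received FAM-labelled peptide, 30 nmol in PBS i.v., for 60 min, then PBS perfusion, 4% PFA fixation, sucrose and OCT. 10 µm sections were stained without permeabilization for FAM with CD31 or SNAP25. n=3.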

healthy brain = assay: In vivo homing, healthy brain; parameters: species or system mice; conditions: 30 nmoles i.v., 60 min circulation, n=3
Method in brief: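 Healthy (non-tumor) mice received FAM-labelled peptide, 30 nmol i.v. in PBS, for 60 min. Mice were perfused with PBS, and brains were fixed in 4% PFA, cryoprotected in sucrose and embedded in OCT. Sections were stained without permeabilization for FAM and SNAP25 (primary 1/100 overnight at 4°C, secondary 1/200). n=3.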

recombinant SNAP25 [2] = assay: ELISA binding to SNAP25-coated plates; parameters: species or system human; conditions: plates coated with recombinant SNAP25, FAM-labeled peptide
AD brain vasculature = conditions: ref [9], cited from earlier work
[3] = system: adhesion of U87MG cells to collagen VI; assay: U87MG adhesion to collagen VI-coated plates; type: cell-based; conditions: CES 30μM, 24 h, then 48 h, DAPI nuclei count
Method in brief: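 Wells were coated with collagen VI (5 µg/cm² from 50 µg/ml in 500 mM acetic acid) for 1 h at room temperature, then washed with PBS. U87MG cells were seeded with or without anti-SNAP25 antibody (5 µg/mL) or 30 µM test peptide. Medium was changed at 24 h and culture continued 48 h. Cells were fixed in 4% PFA, blocked and DAPI-stained, and nuclei were counted per image area (1.2 mm²).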

[4] = Quartz crystal microbalance, PAH control layer; type: binding; conditions: label-free, peptide 30μM final in PBS
U87MG cells [5] = assay: Viability without laser irradiation; type: cell-based; conditions: up to 30μM, 30 min at 37°C, no laser irradiation, 24 h, MTS
[6] = Quartz crystal microbalance, PAH-BSA control multilayer; type: binding; conditions: label-free, peptide 30μM final in PBS
Method in brief: (§1)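 The 5 MHz Cr/Au quartz crystal was cleaned with isopropanol, ethanol and water. It was treated with 20 mM mercaptopropanesulfonate in 10 mM H₂SO₄ for 30 min, then with 10 µM (monomer) poly(allylamine hydrochloride) at pH 8 for 10 min. Human recombinant SNAP25 or BSA was deposited at 0.01 mg/mL for 10 min. After a baseline in 500 µL PBS, 50 µL of 300 µM peptide stock in PBS was added and mass change recorded.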

human recombinant SNAP25 = human recombinant SNAP25 (Homo sapiens, UniProt P60880); assay: Quartz crystal microbalance binding to SNAP25
Method in brief: as §1

recombinant SNAP25 [7] = assay: Surface plasmon resonance, immobilized SNAP25; type: binding, human; conditions: read-out: KD (estimative), SPR; one-to-one model, SNAP25 via His-Tag/Ni-NTA, collagen 20μg/ml, 20 °C, OpenSPR
Method in brief: (§2)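 SPR was run at 20 °C on an NTA sensor chip conditioned with 10 mM HCl, 200 mM imidazole and EDTA, then activated with 40 mM NiCl₂. His-tagged ligand was captured on channel 2 only: human recombinant SNAP25 at 150 µg/mL, or the control mouse M-CSF (28 kDa, 9-His) at 10 µg/mL. Collagen V or VI at 20 µg/ml in PBS flowed through both channels at 20 µl/min. Data were fitted to a one-to-one model.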

U87MG cells [8] = assay: U87MG cell culture on collagens V and VI, morphology; type: cell-based; conditions: versus plastic (colonies); 5μg/cm^2 collagen coating
Method in brief: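 Plates were coated for 1 h at room temperature with bovine collagen VI or human collagen V (5 µg/cm², from 50 µg/ml in 500 mM acetic acid) and washed twice with PBS. U87MG cells were seeded and grown 24 h, then given fresh medium for another 48 h. Cells were fixed in 4% PFA, blocked, DAPI-stained and imaged by fluorescence microscopy.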

[9] = system: control protein (recombinant mouse macrophage colony-stimulating factor (M-CSF)); assay: Surface plasmon resonance, control protein; type: binding; conditions: control protein of similar molecular weight, immobilized in the same way, 20 °C
Method in brief: as §2

recombinant SNAP25 [10] = assay: Binding of SNAP25 to ECM array; parameters: species or system human; conditions: recombinant SNAP25 1/200, overnight 4°C, A488 anti-SNAP25 detection
Method in brief: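 Array slide of ECM proteins (collagens I, III, IV, V, VI, fibronectin, laminin, vitronectin, tropoelastin) washed in PBS and PBST, then blocked 1 h at room temperature in 5% BSA/5% FBS in PBST. Human recombinant SNAP25 was applied at 1/200 in 1/5-diluted blocking buffer overnight at 4°C. Bound protein was detected with A488 anti-SNAP25 at 1/200 overnight at 4°C, then imaged by fluorescence in the green channel.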

[11] = system: connective tissue growth factor (CTGF) bound to the vascular extracellular matrix; conditions: ref [9]; cited from earlier work
SK-N-AS cells = assay: Photodynamic cytotoxicity; type: cell-based; conditions: 3μM conjugate, 30 min, 3 washes, 690nm laser 10 J/cm^2 (160 mW/cm^2), 24 h, MTS
Method in brief: (§3)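 Cells (30.000/well) were attached overnight, then exposed 30 min to peptide–verteporfin conjugates at 3 µM final. Wells were washed 3× with full medium and refreshed. Irradiation used a 690 nm laser, 10 J/cm² at 160 mW/cm². After 24 h further culture, viability was measured by MTS/PMS (2 h, 37 °C, 5% CO₂), reading absorbance at 492 nm.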

U87MG cells [12] = assay: Photodynamic cytotoxicity; type: cell-based, human; conditions: 24 h, MTS
Method in brief: as §3

HEK293T cells = assay: Photodynamic cytotoxicity; type: cell-based; conditions: 3μM conjugate, 30 min, 3 washes, 690nm laser 10 J/cm^2 (160 mW/cm^2), 24 h, MTS
Method in brief: as §3

LN229 cells = assay: Photodynamic cytotoxicity; type: cell-based; conditions: 3μM conjugate, 30 min, 3 washes, 690nm laser 10 J/cm^2 (160 mW/cm^2), 24 h, MTS
Method in brief: as §3

human recombinant SNAP25, sequence (P60880 whole entry): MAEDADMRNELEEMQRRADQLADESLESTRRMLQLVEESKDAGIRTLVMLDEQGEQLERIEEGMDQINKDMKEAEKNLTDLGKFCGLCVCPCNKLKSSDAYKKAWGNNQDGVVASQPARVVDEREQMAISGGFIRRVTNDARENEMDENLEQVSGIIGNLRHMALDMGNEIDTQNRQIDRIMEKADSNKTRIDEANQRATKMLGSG

## FAM-Ahx-CESPLLSEC-NH2 (disulfide) [FAM-CES]
MCF10CA1a tumors
  tumor homing, orthotopic breast cancer: no tumor homing
WT-GBM tumors
  colocalization with CD31 in WT-GBM: showed colocalization with CD31
  homing to WT-GBM tumors: targeted WT-GBM tumors
Casein
  binding to Casein, ELISA: not to Casein
[1]; n=3, FAM/CD31 immunostaining
  co-distribution with blood vessel marker CD31 in U87MG tumor: co-distributing with the blood vessel marker CD31
[1]; n=3, FAM/SNAP25 immunostaining
  colocalization with SNAP25 in U87MG tumors: apparent colocalization with SNAP25 in U87MG tumors
Healthy brain
  homing to healthy brain: no homing to healthy brain
Recombinant SNAP25 [2]
  binding to SNAP25, ELISA: bound to SNAP25

## CC(=O)N[C@H]1CSSC[C@@H](C(N)=O)NC(=O)[C@H](CCC(=O)O)NC(=O)[C@H](CO)NC(=O)[C@H](CC(C)C)NC(=O)[C@H](CC(C)C)NC(=O)[C@@H]2CCCN2C(=O)[C@H](CO)NC(=O)[C@H](CCC(=O)O)NC1=O [CES] (Ac-CESPLLSEC-NH2; disulfide 1-9)
AD brain vasculature; genetically modified mouse AD model, in vivo phage library screen, will be reported elsewhere
  homing to blood vessels of AD brain: specifically accumulates (homes) in the blood vessels of AD brain
[3]
  effect on adhesion of U87MG cells to collagen VI-coated plates: affected the adhesion of U87MG cells to collagen VI-coated plates
[4]
  binding to control layer PAH, QCM: did not bind to the control layers
U87MG cells [5]
  cytotoxicity of peptide alone, U87MG: did not elicit cytotoxicity
[6]
  binding to control multilayer PAH-BSA, QCM: did not bind to the control layers
Human recombinant SNAP25
  Kd: 0.024 µM
Human recombinant SNAP25; SNAP25 on PAH layer, washing with PBS
  dissociation rate upon washing with PBS, QCM: slow dissociation rate

## collagen V: Human type V Collagen-Lyophilized (Southern Biotech, Cat # 1270–01)
Recombinant SNAP25 [7]
  Kd: 7.2 µM
U87MG cells [8]
  U87MG growth morphology on collagen-coated plates: formed monolayers and presented particles attached to the plate
[9]
  binding to control protein, SPR: no binding
Recombinant SNAP25 [10]
  binding of SNAP25 to ECM proteins, array: binding of SNAP25 to collagens V and VI

## collagen VI: Bovine Type VI Collagen-Solution (Southern Biotech Cat # 1300–02S)
Recombinant SNAP25 [7]
  Kd: 0.015 µM
U87MG cells [8]
  U87MG growth morphology on collagen-coated plates: formed monolayers and presented particles attached to the plate
[9]
  binding to control protein, SPR: no binding
Recombinant SNAP25 [10]
  binding of SNAP25 to ECM proteins, array: binding of SNAP25 to collagens V and VI

## collagen I: ECM protein on array
Recombinant SNAP25 [10]
  binding of SNAP25 to ECM proteins, array: non-binding

## collagen IV: ECM protein on array
Recombinant SNAP25 [10]
  binding of SNAP25 to ECM proteins, array: non-binding

## collagen III: ECM protein on array
Recombinant SNAP25 [10]
  binding of SNAP25 to ECM proteins, array: non-binding

## FAM-iRGD: FAM-labeled iRGD, another peptide with similar molecular weight and isoelectric point [reference compound]
Recombinant SNAP25 [2]
  binding to SNAP25, ELISA: did not bind to SNAP25

## CDAGRKQKC [reference compound]
AD brain vasculature; mouse AD model
  recognition of AD brain vasculature: recognize the vasculature of AD brain very early in the development of the disease
[11]
  target molecule (receptor): connective tissue growth factor (CTGF) bound to the vascular extracellular matrix

## Vert-Ahx-CESPLLSEC-NH2 (disulfide) [CES-V]
SK-N-AS cells
  toxicity, irradiated, SK-N-AS: no toxicity
U87MG cells [12]; 3μM conjugate, 30 min, 3 washes, 690nm laser 10 J/cm^2 (160 mW/cm^2)
  toxicity, irradiated, U87MG: significant toxicity
U87MG cells [12]; 3μM, 690nm laser, compared across U87MG, LN229, SK-N-AS, HEK293T
  difference in toxicity between irradiated CES-V and irradiated CtrlPep-V: only reached significance for U87MG
HEK293T cells
  toxicity, irradiated, HEK293T: no toxicity
LN229 cells
  toxicity, irradiated, LN229: significant toxicity
